The list is not random: actives were taken first. Their share in the collection is about 3.5%.
FLuc inhib CS – inhibits firefly luciferase, flagging false hits in luciferase inhibition screens; ATPLite firefly luciferase biochemical luminescence, 10 min; inhibition, % at 10 µM; 200,000 compounds, 1.5% hits; AID 1006;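 active means inhibition above about 50% when tested at 10 µM, limit read from the data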
Target sequence (P08659 whole entry, looked up): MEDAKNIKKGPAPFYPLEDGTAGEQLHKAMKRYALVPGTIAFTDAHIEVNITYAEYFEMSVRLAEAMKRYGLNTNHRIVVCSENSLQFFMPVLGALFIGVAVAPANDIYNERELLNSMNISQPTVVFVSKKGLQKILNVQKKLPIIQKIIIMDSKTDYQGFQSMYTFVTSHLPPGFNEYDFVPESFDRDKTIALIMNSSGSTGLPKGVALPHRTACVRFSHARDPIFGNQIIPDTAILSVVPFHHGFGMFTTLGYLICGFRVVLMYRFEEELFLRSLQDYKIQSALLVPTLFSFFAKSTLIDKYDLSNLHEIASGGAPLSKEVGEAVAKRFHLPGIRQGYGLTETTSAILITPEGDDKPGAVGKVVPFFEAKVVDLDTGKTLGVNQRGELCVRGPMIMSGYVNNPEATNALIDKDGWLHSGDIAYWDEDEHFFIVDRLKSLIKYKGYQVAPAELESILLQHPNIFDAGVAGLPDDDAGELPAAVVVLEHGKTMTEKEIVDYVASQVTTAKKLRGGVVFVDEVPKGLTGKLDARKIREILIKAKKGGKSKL
STAT1 activator – STAT1 signaling activation; NIH 3T3 STAT1-luciferase reporter, IFN-gamma, luminescence; 100% = IFN-gamma alone, no compound; activation (% of control), % at 5.5 µM; 200,000 compounds, 2.6% hits;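 active means activation above the screen-wide mean activation plus 3 SD, cut at about 130% in these data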;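 further: raw ratio to IFN-gamma control signal so 100% means no change and 0% no light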
APP 5'UTR act – activates APP 5'UTR luciferase reporter. SH-SY5Y APP 5'UTR luciferase reporter, luminescence; zero percent = DMSO vehicle wells. activation, % at 2 µM. 190,000 compounds, 1% hits;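 active means activation above a set limit, based on mean plus 3 SD of controls, cut at about 140% in these data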
NF-kB neuron act – NF-kB expression increase, human neuronal cells; fold change at 12.5 µM; 190,000 compounds, 1.6% hits; NF-kB reporter expression; hits give high values; in the data active means fold change above about 3.3
Pf gametocyte – inhibitors of late stage P. falciparum gametocyte viability; P. falciparum stage V gametocytes, ATP luminescence, 24 h; inhibition, % at 10.9 µM; 150,000 compounds, 0.065% hits;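 active means inhibition above the mean plus 3 SD of compounds within the control limits, set per campaign, cut at about 38% in these data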;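 further: 0% = DMSO wells and 100% = medium only without gametocytes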
FLuc act counter – firefly luciferase counter-screen for stimulation assays; P08659; ATPlite luciferase biochemical, luminescence, 10 min; 0 = ATP-free wells, 1 = DMSO control; 200,000 tested, under 10 active; activation factor at 10 µM; AID 1027;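 active means luciferase activation factor, scaled between plate controls, of at least 2 with compound at 10 µM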
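test system = cell-free luciferase reagent | medium = PBS as buffer for the ATP substrate | dosing = test compounds dosed from 2 mM stocks in 100% DMSO | incubation = 10 min at ambient temperature | detection = luminescence measurement of luciferase light output | benchmarks = low control with PBS replacing ATP, high control enzyme plus ATP without compound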
The depositor's hits bear a star; nt = no result given.

SMILES | FLuc inhib CS | STAT1 activator | APP 5'UTR act | NF-kB neuron act | Pf gametocyte | FLuc act counter
O=C(Nc1ccccn1)c1ccc2c(c1)OCO2 | 47 | 125 | 99 | 2.7 | -10 | 0.5
CC(C)CNS(=O)(=O)c1ccc(CCC(=O)NC2CCCCC2)cc1 | nt | nt | nt | nt | 16 | nt
O=S(=O)(CC12C3C4C5C1C2C(Br)(C43)C51OCCO1)c1ccccc1 (centres undefined) | -6 | 104 | 19 | 1.1 | -10 | 1.1
Cc1noc(C)c1C1(O)CCCCCCCCCCC1 | -4 | 100 | 9 | 1.2 | -7 | 1
Cc1cc(C)cc(N=Cc2c(O)c3ccccc3oc2=O)c1 | -2 | 107 | 1 | 1.3 | 8 | 1
O=C(/C=C/Nc1ccc(F)cc1F)c1cccs1 | 98* | 99 | 107 | 3.8* | -13 | 0
CCOC(=O)N1CCN(C(=O)c2cc(-c3ccc(OCC)cc3)nc3ccccc23)CC1 | 92* | 146* | -78 | 3.3* | nt | 0.1
Cc1ccc(/C=N/N2CCN(c3ccccn3)CC2)cc1 | 4 | 142* | -2 | 2.2 | -7 | 1
Clc1ccc(-n2ncc3c(NCc4ccccn4)ncnc32)cc1 | 0 | 150* | 26 | 2.6 | -28 | 1
O=C(NN1CCOCC1)c1cc(-c2ccccc2)nc2ccccc12 | -1 | 109 | -7 | 1.1 | nt | 1
CC(=O)N(C)c1ccc(NC(=O)Nc2ccccc2C)cc1 | 54* | 126 | 39 | 1.5 | -18 | 0.5
COc1ccc(C(=O)Nc2ccc(N3CCN(C(=O)c4ccccc4)CC3)cc2)cc1[N+](=O)[O-] | 1 | 97 | 3 | 1 | nt | 1
Cc1ccc(C(=O)N2c3ccccc3CC2C)o1 (centres undefined) | 46 | 148* | 134 | 1.1 | 22 | 0.5
COc1ccc(/C=N/NC(=O)c2ccc3c(c2)OCCO3)cc1[N+](=O)[O-] | -6 | 109 | -3 | 1.2 | nt | 1.1
COc1cccc(C(=O)Nc2cccc(SC)c2)c1 | 33 | 129* | 83 | 2.7 | -26 | 0.7
COc1ccccc1/C=C/C(=O)OCC(=O)Nc1c(F)cccc1F | 64* | 97 | 1 | 1.1 | 1 | 0.4
CN(C)c1ccc(-c2cc3ccccc3c(=O)o2)cc1 | nt | nt | nt | nt | 7 | nt
C=CCN1C(=O)C(CC(=O)NCC)SC1=Nc1cc(Cl)ccc1Cl (centres undefined) | nt | nt | nt | nt | -5 | nt
COc1cc(C2C3=C(Nc4nc(N)[nH]c(=O)c42)c2ccccc2C3=O)ccc1O (centres undefined) | nt | nt | nt | nt | 27 | nt
C/C(=N\NC(=O)C1(C)CC1(Br)Br)c1ccc(NC(=O)C2CCC2)cc1 (centres undefined) | -4 | 97 | -10 | 1 | 6 | 1
Clc1ccc(OCc2nc3ccccc3[nH]2)cc1 | 70* | 144* | 184* | nt | -2 | 0.3
O=C(CSc1nncc2ccccc12)N1CCCCC1 | 6 | 130* | 22 | 1.9 | -4 | 0.9
CCC(C)C(=O)N1c2ccccc2C(=C2SC(C(=O)OC)=C(C(=O)OC)S2)C(=S)C1(C)C (centres undefined) | 2 | 89 | 9 | 0.71 | nt | 1
Cc1ccccc1C(=O)Nc1ccc2c(c1)OCO2 | 74* | 107 | 177* | 4.8* | nt | 0.3
CC1(C)CC(NC(=O)C2CCCCC2)CC(C)(C)N1 | nt | nt | nt | nt | 4 | nt
SMILES | FLuc inhib CS | STAT1 activator | APP 5'UTR act | NF-kB neuron act | Pf gametocyte | FLuc act counter
Nc1ccc(S(=O)(=O)NC(Cc2ccccc2)C(=O)O)cc1 (centres undefined) | nt | nt | nt | nt | -3 | nt
C/C(=N\Nc1ncc(Cl)cc1Cl)c1ccc(OC(F)F)cc1 | -4 | 122 | 60 | 4.5* | 14 | 1
O=C(Nc1cccc2nsnc12)c1cccs1 | 24 | 126 | 74 | 1.9 | -6 | 0.8
Cn1cc(CN2CCC[C@H]2CO)c(-c2cccc(Cl)c2)n1 | -8 | 97 | 11 | 1.1 | -17 | 1.1
CC(C)N=C1NN=C(c2ccc(Cl)c(Cl)c2)CS1 | 64* | 136* | 172* | 8.6* | -18 | 0.4
Cn1cc([N+](=O)[O-])c(C(=O)Nc2ccc(-c3nc4ccccc4o3)cc2)n1 | nt | nt | nt | nt | 6 | nt
O=C(CCS(=O)(=O)c1ccc(Cl)cc1)Nc1ccc(N2CCOCC2)cc1 | nt | nt | nt | nt | 6 | nt
CCC(=O)Nc1cc(C(=O)OCC(=O)c2ccccc2)ccc1C | 16 | 144* | 47 | 0.72 | -12 | 0.8
C/C(=N\OC(=O)c1ccccc1F)c1nccs1 | 85* | 94 | -18 | 1.1 | 4 | 0.2
CCOc1ccc(Nc2cc(C)nc(N3CCOCC3)n2)cc1 | -6 | 109 | 1 | 1.3 | nt | 1.1
Fc1cc(F)c2nc(N3CCCC3)sc2c1 | 9 | 131* | 65 | 1.4 | -33 | 0.9
CC(=O)Nc1ccc2nc(-c3cccs3)[nH]c2c1 | 52* | 124 | 69 | 1.9 | nt | 0.5
COc1ccc(C(=O)Nc2nc3ccc(S(C)(=O)=O)cc3s2)cc1OC | 4 | 103 | 9 | 0.57 | 5 | 1
O=C(COc1ccc(Cl)cc1)NCc1nnc(SCC(=O)N2CCCc3ccccc32)o1 | -9 | 102 | 8 | 0.86 | nt | 1.1
COC(=O)Nc1nnc(-c2ccccc2OC)s1 | nt | nt | nt | nt | -8 | nt
Cc1ccccc1OCC(=O)Nc1nc2ccccc2[nH]1 | 84* | 136* | 114 | 2.1 | -19 | 0.2
Cc1ccc(C=C2C(=O)c3ccccc3C2=O)o1 | 84* | 106 | 2 | 1.2 | -142 | 0.2
COc1ccc(-c2cn3cc([N+](=O)[O-])ccc3n2)cc1OC | 21 | 120 | 33 | 1.5 | 2 | 0.8
C=CCn1c(C)cc(C(=O)COC(=O)COc2ccccc2C#N)c1C | 20 | 112 | -8 | 1.2 | -2 | 0.8
CCn1c2ccccc2c2cc(Nc3cc(C)nc4ncnn34)ccc21 | -8 | 103 | -96 | 4.4* | nt | 1.1
S=C(NCCc1ccccc1)Nc1ccc(Cl)cc1 | -3 | 106 | 25 | 1.1 | 5 | 1
O=C(Nc1cccc([N+](=O)[O-])c1)Nc1cccc([N+](=O)[O-])c1 | -1 | 91 | -5 | 0.79 | 7 | 1
O=C(O)c1ccn2c(C(=O)c3ccccc3)c(-c3ccccc3)cc2c1 | nt | nt | nt | nt | -3 | nt
O=C(Sc1cccc2cccnc12)c1ccc(F)cc1 | -4 | 173* | -71 | 0.15 | -33 | 1
O=C(NC1=NCCS1)c1cc2ccccc2o1 | 86* | 96 | 127 | 4.8* | nt | 0.1
SMILES | FLuc inhib CS | STAT1 activator | APP 5'UTR act | NF-kB neuron act | Pf gametocyte | FLuc act counter
O=C(Nc1ccc(Cl)cc1)Nc1cccc(C(=O)O)c1 | 76* | 18 | 1 | 2 | -13 | 0.2
COc1ccc(S(=O)(=O)NCC(=O)N(CC(=O)NCC2CCCO2)c2cc(C)ccc2C)cc1 (centres undefined) | -6 | 96 | -10 | 1.2 | 3 | 1.1
O=c1c2c(nc3cc(-c4ccccc4)[nH]n13)CCS2 | 60* | 116 | 113 | 7.7* | nt | 0.4
O=c1[nH]c(CSc2ccccn2)nc2ccccc12 | 46 | 135* | 123 | 2.9 | -7 | 0.5
Cn1c2ccccc2c2cc(C(=O)NNC(=O)CCl)sc21 | -8 | 133* | 7 | 2 | 23 | 1.1
O=C(NC(=S)Nc1cccnc1)c1cccs1 | 3 | 116 | -2 | 1.5 | 5 | 1
